According to ChEMBL document CHEMBL4477211, “Synthesis and Investigation of Tetrahydro-β-carboline Derivatives as Inhibitors of the Breast Cancer Resistance Protein (ABCG2)” (J Med Chem, 2016):

How the values were obtained:
[1] = target: ATP-dependent translocase ABCB1 (Homo sapiens, UniProt P08183); assay: Inhibition of ABCB1 in human A2780/ADR cells assessed as reduction in calcein AM efflux pre-incubated for 30 mins before calcein AM addition and measured for 60 mins by microplate reader analysis relative to control; assay type: cell-based
ABCB1 = ABCB1 (Homo sapiens, UniProt P08183); assay: Inhibition of ABCB1 in human A2780/ADR cells assessed as reduction in calcein AM efflux at 10 uM pre-incubated for 30 mins before calcein AM addition and measured for 60 mins by microplate reader analysis relative to control; assay type: cell-based; conditions: probe calcein AM
Procedure, shortened: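 Compound at 10 µM pre-incubated 30 min at 37 °C. Calcein AM added from 3.125 µM solution. Fluorescence (ex 485/em 520 nm) read every 60 s for 60 min.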

[2] = target: T1, Broad substrate specificity ATP-binding cassette transporter ABCG2 (Homo sapiens, UniProt Q9UNQ0); assay: Inhibition of human ABCG2 expressed in MDCK2 cells assessed as reduction in Hoechst 33342 efflux pre-incubated for 30 mins before Hoechst 33342 addition and measured for 120 mins by microplate reader analysis; assay type: cell-based
T1 sequence (Q9UNQ0 whole entry): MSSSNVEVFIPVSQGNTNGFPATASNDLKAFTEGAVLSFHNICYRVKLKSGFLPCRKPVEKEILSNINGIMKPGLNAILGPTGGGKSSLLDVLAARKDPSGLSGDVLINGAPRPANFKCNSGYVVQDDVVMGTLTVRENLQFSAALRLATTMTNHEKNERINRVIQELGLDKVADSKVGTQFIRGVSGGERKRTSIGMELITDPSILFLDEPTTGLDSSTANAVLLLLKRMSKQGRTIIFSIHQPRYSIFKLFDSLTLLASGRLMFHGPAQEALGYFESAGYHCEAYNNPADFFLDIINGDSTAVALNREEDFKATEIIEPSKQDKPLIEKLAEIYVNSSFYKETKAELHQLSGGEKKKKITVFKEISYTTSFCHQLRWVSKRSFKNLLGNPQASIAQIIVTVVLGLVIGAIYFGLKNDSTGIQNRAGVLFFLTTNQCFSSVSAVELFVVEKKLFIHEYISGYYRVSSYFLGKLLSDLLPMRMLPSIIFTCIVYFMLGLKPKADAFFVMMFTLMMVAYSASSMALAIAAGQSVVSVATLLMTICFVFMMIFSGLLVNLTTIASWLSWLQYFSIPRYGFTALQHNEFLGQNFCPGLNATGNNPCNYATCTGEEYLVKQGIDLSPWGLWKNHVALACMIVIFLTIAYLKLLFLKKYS
Procedure, shortened: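 Compound dilutions up to 10 µM (from 10 mM DMSO stocks) pre-incubated 30 min at 37 °C. Hoechst 33342 then added from 6 µM solution. Fluorescence (ex 355/em 460 nm) read each 60 s over 120 min.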

[3] = target: T1, Broad substrate specificity ATP-binding cassette transporter ABCG2; assay: Inhibition of human ABCG2 expressed in MDCK2 cells assessed as reduction in pheophorbide A efflux pre-incubated for 30 mins before pheophorbide A addition and measured for 120 mins by flow cytometry
[4] = Cytotoxicity against wild-type MDCK2 cells assessed as reduction in cell viability after 72 hrs by MTT assay; assay type: cell-based, Canis lupus familiaris; conditions: dog, wild-type MDCK2 (MDCK-II) cells
Procedure, shortened: (§1)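 MDCK II cells retrovirally transfected with human ABCG2-GFP cDNA, and wild-type MDCK II, in DMEM with 10% FBS. Seeded at 3 x 10^3 cells/well and attached 6 h at 37 °C, 5% CO2. Compounds up to 100 µM for 72 h. Controls were 10% DMSO and medium. MTT (5 mg/ml) added for 1 h, read at 570 nm minus 690 nm. Data normalised; GI50 from variable-slope sigmoidal fit.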

[5] = Cytotoxicity against MDCK2 cells expressing human ABCG2 assessed as reduction in cell viability after 72 hrs by MTT assay; assay type: ADME, cell-based, Canis lupus familiaris; conditions: dog, MDCK2 (MDCK-II) cells expressing human ABCG2; procedure, shortened: as §1
[6] = Ratio of GI50 for MDCK2 cells expressing human ABCG2 to IC50 for human ABCG2 expressed in MDCK2 cells
[7] = Ratio of GI50 for wild-type MDCK2 cells to IC50 for human ABCG2 expressed in MDCK2 cells
[8] = target: T1, Broad substrate specificity ATP-binding cassette transporter ABCG2; assay: Reversal of human ABCG2-mediated resistance to SN-38 in human ABCG2 expressed MDCK2 cells assessed as reduction in SN-38 GI50 after 72 hrs by MTT assay
[9] = target: T1, Broad substrate specificity ATP-binding cassette transporter ABCG2; assay: Inhibition of human ABCG2 expressed in baculovirus infected Sf9 cell membrane assessed as inhibition of vanadate sensitive basal ATPase activity after 20 mins by colorimetric method
Procedure, shortened: (§2)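 Cholesterol-loaded membranes from Sf9 cells infected with baculovirus carrying human wild-type ABCG2; 10 µg protein per reaction. Buffer: 40 mM MOPS-Tris pH 7.0, 50 mM KCl, 2 mM DTT, 0.5 mM EGTA-Tris, 5 mM azide, 1 mM ouabain. Started with 3.3 mM MgATP, 20 min at 37 °C, stopped with SDS. Pi measured by molybdate/ascorbate colour at 880 nm against K2HPO4 standard.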

[10] = target: T1, Broad substrate specificity ATP-binding cassette transporter ABCG2; assay: Inhibition of human ABCG2 expressed in baculovirus infected Sf9 cell membrane assessed as inhibition of vanadate sensitive quercetin-stimulated ATPase activity after 20 mins by colorimetric method; procedure, shortened: as §2
ABCG2 = target: T2, ABCG2 (Homo sapiens, UniProt Q9UNQ0); assay: Ratio of IC50 for human ABCG2 expressed in baculovirus infected Sf9 cell membrane assessed as inhibition of vanadate sensitive quercetin-stimulated ATPase activity to IC50 for human ABCG2 expressed in baculovirus infected Sf9 cell membrane assessed as inhibition of vanadate sensitive basal ATPase activity; conditions: read-out: Ratio IC50
T2 sequence (Q9UNQ0 whole entry): T1 sequence (Q9UNQ0 whole entry)

[11] = target: T1, Broad substrate specificity ATP-binding cassette transporter ABCG2; assay: Inhibition of human ABCG2 expressed in baculovirus infected Sf9 cell membrane assessed as inhibition of vanadate sensitive ATPase activity at 1 uM after 20 mins by colorimetric method; conditions: sf9, 20 min
[12] = Solubility in pH 7.4 Krebs-HEPES buffer at 10 uM after 2 hrs by UV-visible spectrophotometric analysis; assay type: physicochemical; conditions: pH 7.4, 2 h
Procedure, shortened: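 10 µM test solutions prepared from DMSO stocks as for the Hoechst 33342 assay, in Krebs-HEPES pH 7.4. Absorbance at an absorption peak maximum recorded every 120 s for 2 h at room temperature by UV/visible spectrophotometer.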

Sequence of ATP-dependent translocase ABCB1 (P08183 whole entry): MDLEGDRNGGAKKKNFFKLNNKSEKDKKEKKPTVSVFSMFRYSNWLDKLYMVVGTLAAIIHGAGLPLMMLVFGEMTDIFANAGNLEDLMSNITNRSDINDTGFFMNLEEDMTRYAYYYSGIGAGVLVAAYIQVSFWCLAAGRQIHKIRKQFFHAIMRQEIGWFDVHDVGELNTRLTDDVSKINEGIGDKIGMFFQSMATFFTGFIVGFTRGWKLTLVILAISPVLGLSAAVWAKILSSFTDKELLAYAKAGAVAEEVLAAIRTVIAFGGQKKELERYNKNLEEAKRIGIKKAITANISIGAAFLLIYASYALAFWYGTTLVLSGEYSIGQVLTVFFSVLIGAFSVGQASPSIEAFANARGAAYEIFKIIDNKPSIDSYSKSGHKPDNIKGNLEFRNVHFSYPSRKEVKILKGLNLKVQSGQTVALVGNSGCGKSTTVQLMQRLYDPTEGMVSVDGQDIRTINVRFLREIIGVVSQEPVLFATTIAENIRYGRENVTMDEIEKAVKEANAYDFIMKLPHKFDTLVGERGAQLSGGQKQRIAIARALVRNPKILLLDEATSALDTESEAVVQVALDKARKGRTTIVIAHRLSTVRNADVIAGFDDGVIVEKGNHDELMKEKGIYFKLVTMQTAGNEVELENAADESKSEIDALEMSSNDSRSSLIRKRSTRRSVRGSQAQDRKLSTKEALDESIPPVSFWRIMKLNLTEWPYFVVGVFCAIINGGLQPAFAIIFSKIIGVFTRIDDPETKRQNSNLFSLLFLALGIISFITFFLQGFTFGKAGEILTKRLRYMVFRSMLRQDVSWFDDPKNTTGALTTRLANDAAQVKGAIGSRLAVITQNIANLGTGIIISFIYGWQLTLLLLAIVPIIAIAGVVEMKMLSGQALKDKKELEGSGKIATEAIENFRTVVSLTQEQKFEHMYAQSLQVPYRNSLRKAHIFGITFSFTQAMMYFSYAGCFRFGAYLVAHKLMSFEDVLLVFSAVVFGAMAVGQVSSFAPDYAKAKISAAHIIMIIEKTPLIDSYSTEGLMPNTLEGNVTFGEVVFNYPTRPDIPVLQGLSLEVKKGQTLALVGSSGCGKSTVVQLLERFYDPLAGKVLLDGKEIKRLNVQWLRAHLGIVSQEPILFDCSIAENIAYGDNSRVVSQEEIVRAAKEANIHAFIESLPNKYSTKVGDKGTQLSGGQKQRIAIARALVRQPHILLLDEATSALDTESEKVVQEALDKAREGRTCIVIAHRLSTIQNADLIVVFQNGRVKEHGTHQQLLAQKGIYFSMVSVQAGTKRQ
Sequence of ABCB1 (P08183 whole entry): as above

IC50 [1] [µM] | inhibition at 1 h, 10 µM (ABCB1) [%] | IC50 ([2]; read-out: IC50) [µM] | SMILES | also measured
13.4 | > 25 | 1.89 | O=C(c1ccccc1)N1CCc2c([nH]c3ccccc23)C1c1ccc(F)cc1 (configuration not stated) | 
12.9 | > 25 | 2.33 | CC(C)CC1c2[nH]c3ccccc3c2CCN1C(=O)c1ccccc1 (configuration not stated) | 
8.76 | > 25 | 1.1 | O=C(c1ccccc1)N1CCc2c([nH]c3ccccc23)C1c1ccc(F)c(F)c1 (configuration not stated) | IC50 ([3]; read-out: IC50): 1.8 µM
 | < 25 | 1.03 | O=C(c1ccc(Cl)cc1)N1CCc2c([nH]c3ccccc23)C1c1ccc(Cl)c(Cl)c1 (configuration not stated) | 
 | < 25 | 0.382 | COc1ccc2[nH]c3c(c2c1)CCN(C(=O)c1ccccc1)C3c1ccc(Cl)c(Cl)c1 (configuration not stated) | GI50 at 72 h [4]: 5.27 µM; GI50 at 72 h [5]: 4.17 µM; Ratio [6]: <=20; Ratio [7]: <=20; Activity [8]: Dose-dependent effect; IC50 [9]: 0.029 µM; IC50 [10]: 0.299 µM; selectivity ratio (ABCG2): 10.4; inhibition (INH) [11]: Active
19.2 | > 25 | 0.883 | COc1ccc(C(=O)N2CCc3c([nH]c4ccccc34)C2c2cccc(Cl)c2)cc1 (configuration not stated) | 
11.3 | > 25 | 4.49 | O=C(c1ccccc1)N1CCc2c([nH]c3ccccc23)C1c1ccccc1F (configuration not stated) | 
23.4 | > 25 | 1.26 | O=C(c1ccc(Cl)cc1)N1CCc2c([nH]c3ccccc23)C1c1ccc(F)c(F)c1 (configuration not stated) | 
 | < 25 | 0.741 | O=C(c1ccccc1)N1CCc2c([nH]c3ccccc23)C1c1ccc(Cl)cc1 (configuration not stated) | GI50 at 72 h [4]: 16.4 µM; GI50 at 72 h [5]: 18.1 µM; Ratio [6]: 20 - 30; Ratio [7]: 20 - 30; Activity [8]: Dose-dependent effect; IC50 [9]: 0.06 µM; IC50 [10]: 0.56 µM; selectivity ratio (ABCG2): 9.3; inhibition (INH) [11]: Active; IC50 ([3]; read-out: IC50): 0.784 µM
7.33 | > 25 | 3.62 | COc1ccc(C2c3[nH]c4ccccc4c3CCN2C(=O)c2ccccc2)cc1OC (configuration not stated) | 
 | < 25 | > 10 | Clc1ccc(C2c3[nH]c4ccccc4c3CCN2Cc2ccccc2)cc1Cl (configuration not stated) | solubility [12]: Soluble
22.5 | > 25 | 0.869 | O=C(c1ccccc1)N1CCc2c([nH]c3ccccc23)C1c1cccc(Cl)c1 (configuration not stated) | IC50 ([3]; read-out: IC50): 0.811 µM
 | < 25 |  | COc1cccc(C2NCCc3c2[nH]c2ccccc32)c1 (configuration not stated) | IC50 [2]: Not Active; IC50 [3]: Not Active
 | < 25 |  | c1ccc(C2NCCc3c2[nH]c2ccccc32)cc1 (configuration not stated) | IC50 [2]: Not Active; IC50 [3]: Not Active
 |  |  | COc1ccc2c(c1)[nH]c1c(C)nccc12 [HARMINE] | GI50 at 72 h [4]: 2.3 µM; GI50 at 72 h [5]: 2.42 µM; inhibition (INH) [11]: Not Active
6.55 | > 25 | 2 | N#Cc1cccc(C2c3[nH]c4ccccc4c3CCN2C(=O)c2ccccc2)c1 (configuration not stated) | 
 | < 25 | > 10 | CCn1c2c(c3ccccc31)CCN(C(=O)c1cccc(OC)c1)C2c1ccc(Cl)c(Cl)c1 (configuration not stated) | solubility [12]: Soluble

IC50 [1] [µM] | inhibition at 1 h, 10 µM (ABCB1) [%] | IC50 ([2]; read-out: IC50) [µM] | SMILES | also measured
12 | > 25 | 2.21 | COc1ccc(C2c3[nH]c4ccccc4c3CCN2C(=O)c2ccccc2)cc1 (configuration not stated) | 
9.23 | > 25 | 10.4 | CCn1c2c(c3ccccc31)CCN(C(=O)c1ccccc1)C2c1ccccc1 (configuration not stated) | solubility [12]: Soluble
 | < 25 | 1.78 | O=C(c1ccc(Cl)cc1)N1CCc2c([nH]c3ccccc23)C1c1ccc(Br)cc1 (configuration not stated) | 
9.55 | > 25 | 1.75 | COc1ccc(C(=O)N2CCc3c([nH]c4ccccc34)C2c2ccccc2)cc1 (configuration not stated) | 
8.24 | > 25 | 0.805 | COc1ccc(C(=O)N2CCc3c([nH]c4ccccc34)C2c2ccc(F)c(F)c2)cc1 (configuration not stated) | 
14.3 | > 25 | 0.698 | COc1ccc(C(=O)N2CCc3c([nH]c4ccccc34)C2c2ccc(Cl)c(Cl)c2)cc1OC (configuration not stated) | 
 | < 25 | 1.43 | Cc1ccc(C2c3[nH]c4ccccc4c3CCN2C(=O)c2ccccc2)cc1 (configuration not stated) | 
7.94 | > 25 | 2.78 | O=C(c1ccccc1)N1CCc2c([nH]c3ccccc23)C1c1ccccc1 (configuration not stated) | GI50 at 72 h [4]: 12.4 µM; GI50 at 72 h [5]: 12.9 µM; solubility [12]: Soluble; Activity [8]: Dose-dependent effect; IC50 [9]: 0.196 µM; IC50 [10]: 2.02 µM; selectivity ratio (ABCG2): 10.3; inhibition (INH) [11]: Active
3.38 | > 25 | 1.45 | COc1ccc(C(=O)N2CCc3c([nH]c4ccccc34)C2c2cccc(OC)c2)cc1 (configuration not stated) | 
 | < 25 | > 10 | c1ccc(CN2CCc3c([nH]c4ccccc34)C2c2ccccc2)cc1 (configuration not stated) | solubility [12]: Soluble
2.86 | > 25 | 1.1 | COc1ccc(C(=O)N2CCc3c([nH]c4ccccc34)C2c2ccc(F)c(F)c2)cc1OC (configuration not stated) | 
 | < 25 | 0.687 | O=C(c1ccccc1)N1CCc2c([nH]c3ccccc23)C1c1ccc(Br)cc1 (configuration not stated) | GI50 at 72 h [4]: 19.4 µM; GI50 at 72 h [5]: 20.6 µM; Ratio [6]: 20 - 30; Ratio [7]: 20 - 30; Activity [8]: Dose-dependent effect; IC50 [9]: 0.112 µM; IC50 [10]: 0.863 µM; selectivity ratio (ABCG2): 7.7; inhibition (INH) [11]: Active
 | < 25 | 1.23 | COc1ccc(C(=O)N2CCc3c([nH]c4ccccc34)C2c2ccc(C(F)(F)F)cc2)cc1 (configuration not stated) | solubility [12]: Soluble
7.4 | > 25 | 7.82 | CC(=O)Nc1ccc(C2c3[nH]c4ccccc4c3CCN2C(=O)c2ccccc2)cc1 (configuration not stated) | solubility [12]: Soluble
6.22 | > 25 | 1.92 | COc1cccc(C2c3[nH]c4ccccc4c3CCN2C(=O)c2ccccc2)c1 (configuration not stated) | 
 | < 25 | 1.32 | O=C(c1cccc2ccccc12)N1CCc2c([nH]c3ccccc23)C1c1ccc(Cl)c(Cl)c1 (configuration not stated) | 
